An excerpt weighted towards active compounds, which were near 2.5% of everything screened.
NR2E3 ag-1: agonists of human NR2E3 nuclear receptor; inhibition of corepressor binding, % at 3.98 µM; 360,000 compounds, 0.35% hits; Q9Y5X4; CHO-S Gal4-NCOR/VP16-NR2E3 two-hybrid, luciferase;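 active = inhibition above the mean of all tested compounds plus 3 SD, cut at about 70% in these data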;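 note: higher means lower luciferase signal from less NR2E3 corepressor binding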
Target sequence (Q9Y5X4 whole entry, looked up, the tested form may be a part): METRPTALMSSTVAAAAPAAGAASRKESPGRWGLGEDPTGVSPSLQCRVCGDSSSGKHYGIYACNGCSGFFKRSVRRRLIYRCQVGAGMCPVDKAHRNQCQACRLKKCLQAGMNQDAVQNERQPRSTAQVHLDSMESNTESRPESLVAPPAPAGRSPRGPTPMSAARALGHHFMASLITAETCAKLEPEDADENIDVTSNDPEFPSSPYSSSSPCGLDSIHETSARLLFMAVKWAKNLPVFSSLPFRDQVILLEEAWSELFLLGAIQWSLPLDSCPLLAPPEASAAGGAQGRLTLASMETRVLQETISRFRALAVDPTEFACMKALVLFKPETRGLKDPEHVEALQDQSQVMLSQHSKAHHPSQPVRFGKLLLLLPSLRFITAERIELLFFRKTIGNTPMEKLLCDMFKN
ADAM17 inh: inhibitors of human ADAM17. recombinant ADAM17, EDANS/DABCYL FRET peptide cleavage. inhibition, % at 6.95 µM. AID 720648. P78536. 370,000 compounds, 0.83% hits;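 active = inhibition above the mean of compounds lying between control limits plus 3 SD, set per campaign, cut at about 8.5% in these data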
NR2E3 ag-2: activates human photoreceptor nuclear receptor NR2E3; GST-NR2E3/biotin-RetCOR TR-FRET, 1536-well; Q9Y5X4; 320,000 compounds, 0.12% hits; inhibition of corepressor binding, % at 4.78 µM;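 active = percent inhibition above the cutoff of mean plus 3 SD of all tested compounds, set per screening campaign, cut at about 20% in these data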
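Assay system: NR2E3–RetCOR corepressor complex. Quantity: 1.35 nM GST-NR2E3. Buffer or medium: pH 7.5 Tris-based buffer. Reagent: biotinylated RetCOR corepressor at 7 nM final. Schedule: 5 h at 4 °C. Detection: TR-FRET, emission read at 617 and 671 nm. Replicates: one well per compound, singlicate testing.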
proKLK7 act: proKLK7 (human) activation, primary screen | purified proKLK7, EDANS-DABCYL substrate fluorescence; 100% is mature enzyme control, 0% vehicle | activation, % at 7 µM | 370,000 compounds, 0.9% hits;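 active = activation above the mean of all tested compounds plus 3 SD, computed per campaign excluding outliers beyond control limits, cut at about 13% in these data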
Target sequence (P49862 whole entry, looked up): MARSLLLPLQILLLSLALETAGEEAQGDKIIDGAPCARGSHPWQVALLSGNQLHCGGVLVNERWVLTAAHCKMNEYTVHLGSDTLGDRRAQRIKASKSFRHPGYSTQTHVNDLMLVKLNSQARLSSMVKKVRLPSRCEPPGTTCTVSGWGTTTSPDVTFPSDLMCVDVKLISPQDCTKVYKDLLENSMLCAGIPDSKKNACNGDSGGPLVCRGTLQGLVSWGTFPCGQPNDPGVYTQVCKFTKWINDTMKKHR
ADAM10 inh: inhibits human ADAM10 | O14672 | recombinant ADAM10, EDANS/DABCYL FRET peptide cleavage, 3 h | inhibition, % at 7 µM | 370,000 compounds, 0.62% hits | AID 720582;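 active = inhibition above a per-campaign cutoff equal to the mean of compounds falling between control-based bounds plus 3 SD, cut at about 20% in these data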
GASC-1 inh: blocks human GASC-1 demethylase activity. Q9H3R0. GST-JMJD2C(1-420) H3K9me3 demethylation, DELFIA europium. inhibition, % at 2.35 µM. 330,000 compounds, 0.069% hits;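 active = more than half of a compound's replicate wells show inhibition beyond 50%, single wells judged on their own value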;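 note: signal counts dimethyl H3K9 product captured on neutravidin plate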
Numbers stand for hits.

Screening CCCN(CC(=O)Nc1cccc(S(N)(=O)=O)c1)CC(=O)Nc1ccc(F)c(F)c1F returned NR2E3 ag-1 inactive, ADAM17 inh inactive, NR2E3 ag-2 inactive, proKLK7 act inactive, ADAM10 inh inactive and GASC-1 inh inactive.
Screening CN(C)CCCN(C(=O)c1ccc2c(c1)CCCC2)c1nc2ccc(Cl)cc2s1 returned NR2E3 ag-1 inactive, ADAM17 inh 8.7, NR2E3 ag-2 inactive, proKLK7 act inactive, ADAM10 inh inactive and GASC-1 inh inactive.
`O=c1[nH]cc(N=Cc2cc(Cl)cc(Cl)c2O)c(=O)[nH]1` gave NR2E3 ag-1 inactive, ADAM17 inh inactive, NR2E3 ag-2 inactive, proKLK7 act inactive, ADAM10 inh inactive and GASC-1 inh 65.6.
`CC1=NN(C(N)=S)C(=O)C1N=Nc1ccccc1O` (stereo unspecified) gave NR2E3 ag-1 inactive, ADAM17 inh inactive, NR2E3 ag-2 inactive, proKLK7 act inactive, ADAM10 inh inactive and GASC-1 inh inactive.
Screening COC(=O)[C@]12C[C@H](CC(=O)NCCCCc3ccccc3)C(=O)N(Cc3ccco3)C1=C[C@H](C(C)C)O[C@@H]2C1CC1 returned ADAM17 inh inactive, proKLK7 act inactive and ADAM10 inh inactive.
For Nc1ncnc2c1ncn2C1C=C(CO)C(O)C1O (stereo unspecified) the results were NR2E3 ag-1 73.6.
Cn1c(SCC(=O)N2CCCC2=O)nnc1-c1ccccc1F was read as NR2E3 ag-1 inactive, ADAM17 inh inactive, NR2E3 ag-2 inactive, proKLK7 act inactive, ADAM10 inh inactive and GASC-1 inh 55.
COc1ccc(NC(=S)NC(NC(=O)c2cccc(C)c2)C(Cl)(Cl)Cl)c([N+](=O)[O-])c1 (stereo unspecified) was read as NR2E3 ag-1 inactive, ADAM17 inh inactive, NR2E3 ag-2 inactive, proKLK7 act inactive and ADAM10 inh 21.
For COc1ccc(OC)c(/C=N\NC(=O)c2ccc(-c3ccccc3)cc2)c1 the results were NR2E3 ag-1 inactive, ADAM17 inh inactive, proKLK7 act inactive, ADAM10 inh inactive and GASC-1 inh inactive.
O=C(COc1ccc(Br)cc1Br)NC(=O)NC1CCCC1 was read as NR2E3 ag-1 inactive, ADAM17 inh inactive, NR2E3 ag-2 inactive, proKLK7 act inactive, ADAM10 inh inactive and GASC-1 inh inactive.
COc1ccc(CCNC(=O)COC(=O)c2ccco2)cc1OC was read as NR2E3 ag-1 inactive, ADAM17 inh inactive, NR2E3 ag-2 inactive, proKLK7 act inactive, ADAM10 inh inactive and GASC-1 inh inactive.
Screening CCOc1ccc(S(=O)(=O)Nc2ccc(C(=O)N/N=C(\C)c3ccc(-n4ccnc4)cc3)cc2)cc1 returned NR2E3 ag-1 inactive, ADAM17 inh 9.0, NR2E3 ag-2 inactive, proKLK7 act inactive, ADAM10 inh inactive and GASC-1 inh inactive.
For Cc1cccc(C)c1NS(=O)(=O)c1cc2c3c(c1)CC(=O)N3CCC2 the results were NR2E3 ag-1 inactive, ADAM17 inh inactive, NR2E3 ag-2 inactive, proKLK7 act inactive, ADAM10 inh inactive and GASC-1 inh 54.
`CCOC(=O)c1cc2c(=O)n3ccccc3nc2n(Cc2ccco2)c1=NC(=O)c1ccc(OC)cc1OC` gave NR2E3 ag-1 inactive, ADAM17 inh inactive, NR2E3 ag-2 inactive, proKLK7 act 17, ADAM10 inh inactive and GASC-1 inh inactive.
For COc1ccc(C(=O)NCC(=O)NCc2ccncc2)cc1 the results were NR2E3 ag-1 inactive, ADAM17 inh inactive, proKLK7 act inactive, ADAM10 inh inactive and GASC-1 inh inactive.
Screening CC(=O)OC12CCCN(C1)/C(=C/c1ccccc1)C2 (stereo unspecified) returned ADAM17 inh inactive, proKLK7 act inactive and ADAM10 inh inactive.
For COc1ccc(Br)cc1/C=N/n1c(COc2ccccc2)n[nH]c1=S the results were NR2E3 ag-1 inactive, ADAM17 inh inactive, NR2E3 ag-2 inactive, proKLK7 act inactive, ADAM10 inh inactive and GASC-1 inh inactive.
`COC(=O)c1ccc(NC(=S)NCCc2ccccc2)cc1` gave NR2E3 ag-1 inactive, ADAM17 inh inactive, NR2E3 ag-2 inactive, proKLK7 act inactive, ADAM10 inh inactive and GASC-1 inh inactive.
For Cn1c2c(c(=O)n(C)c1=O)CN(CCCN1CCOCC1)CN2 the results were NR2E3 ag-1 inactive, ADAM17 inh inactive, NR2E3 ag-2 inactive, proKLK7 act inactive, ADAM10 inh inactive and GASC-1 inh 53.4.
For COc1cc(C)ccc1OCC(=O)OCC(=O)c1[nH]c(C)c(C(C)=O)c1C the results were NR2E3 ag-1 inactive, ADAM17 inh inactive, proKLK7 act inactive, ADAM10 inh inactive and GASC-1 inh inactive.
Screening Cc1ccc([N+](=O)[O-])cc1N(CC(=O)Nc1ccc(S(=O)(=O)Nc2cccc(C(F)(F)F)c2)cc1)S(C)(=O)=O returned NR2E3 ag-1 inactive, ADAM17 inh 25, NR2E3 ag-2 inactive, proKLK7 act inactive, ADAM10 inh 49 and GASC-1 inh inactive.
For Cc1cc(NC(=O)CSc2nc3ccccc3c(=O)n2Cc2ccccc2)no1 the results were NR2E3 ag-1 inactive, ADAM17 inh inactive, NR2E3 ag-2 inactive, proKLK7 act inactive, ADAM10 inh inactive and GASC-1 inh inactive.
O=C(O[C@H]1CC[C@@]23CCCN2C(=O)CCC[C@H]3C1)N1CCN(c2ccccc2)CC1 was read as ADAM17 inh inactive and ADAM10 inh inactive.
COC(=O)C1CN(Cc2ccc(OC)cc2)CCS(=O)(=O)N1Cc1cn(Cc2ccc(F)cc2)nn1 (stereo unspecified) was read as ADAM17 inh inactive, proKLK7 act inactive and ADAM10 inh inactive.
Screening CC(=O)N(C)C1=C(N2CCOCC2)C(=O)c2ccccc2C1=O returned NR2E3 ag-1 inactive, NR2E3 ag-2 inactive and GASC-1 inh 98.7.
For COc1ccc(/C=N/Nc2cc(=O)n(C)c(=O)n2C)cc1OC the results were NR2E3 ag-1 inactive, ADAM17 inh inactive, NR2E3 ag-2 inactive, proKLK7 act inactive, ADAM10 inh inactive and GASC-1 inh 52.
`CCN(CC)C(=O)Oc1ccc2c(c1)O/C(=C\c1ccco1)C2=O` gave NR2E3 ag-1 inactive, ADAM17 inh inactive, NR2E3 ag-2 inactive, proKLK7 act inactive, ADAM10 inh inactive and GASC-1 inh inactive.
For CC(Nc1nc(-c2ccc(Cl)cc2)cs1)c1nc2cc(Cl)c(N3CCCCC3)cc2n1CCOCCO (stereo unspecified) the results were NR2E3 ag-1 inactive, ADAM17 inh inactive, NR2E3 ag-2 inactive, proKLK7 act inactive, ADAM10 inh 22 and GASC-1 inh inactive.
Cc1cc(C(C#N)c2ccc(Cl)cc2)c(Cl)cc1NC(=O)c1cc(I)cc(I)c1O (stereo unspecified) was read as NR2E3 ag-1 101, ADAM17 inh inactive, NR2E3 ag-2 inactive, proKLK7 act inactive, ADAM10 inh inactive and GASC-1 inh inactive.
Screening NS(=O)(=O)c1ccc(CCNC(=O)CCc2nc3sc4c(c3c(=O)[nH]2)CCCC4)cc1 returned NR2E3 ag-1 inactive, ADAM17 inh inactive, NR2E3 ag-2 inactive, proKLK7 act inactive, ADAM10 inh inactive and GASC-1 inh inactive.

Compound activity (PubChem)
